According to PMC3889518 (European Journal of Clinical Pharmacology, 2013):
pKi: −log10 of the molar value. Entries after “also recorded” stand apart in the source; their conditions may differ.

Assays:
[1] = Safety and tolerability in healthy subjects; format: in vivo, human
CYP2C8 [2] = details: strong inhibitor of CYP2C8; cited from earlier work
CYP2C8 [3] = details: cited from earlier work
CYP3A4 [4] = details: co-administration with ketoconazole, strong inhibitor of CYP3A4; cited from earlier work
CYP3A4 [5] = target: CYP3A4 (Homo sapiens, UniProt P08684); format: in vivo; details: repeat dosing of vercirnon 500 mg BID, midazolam probe, healthy subjects
Sequence of CYP3A4 (Homo sapiens, UniProt P08684) (P08684 whole entry): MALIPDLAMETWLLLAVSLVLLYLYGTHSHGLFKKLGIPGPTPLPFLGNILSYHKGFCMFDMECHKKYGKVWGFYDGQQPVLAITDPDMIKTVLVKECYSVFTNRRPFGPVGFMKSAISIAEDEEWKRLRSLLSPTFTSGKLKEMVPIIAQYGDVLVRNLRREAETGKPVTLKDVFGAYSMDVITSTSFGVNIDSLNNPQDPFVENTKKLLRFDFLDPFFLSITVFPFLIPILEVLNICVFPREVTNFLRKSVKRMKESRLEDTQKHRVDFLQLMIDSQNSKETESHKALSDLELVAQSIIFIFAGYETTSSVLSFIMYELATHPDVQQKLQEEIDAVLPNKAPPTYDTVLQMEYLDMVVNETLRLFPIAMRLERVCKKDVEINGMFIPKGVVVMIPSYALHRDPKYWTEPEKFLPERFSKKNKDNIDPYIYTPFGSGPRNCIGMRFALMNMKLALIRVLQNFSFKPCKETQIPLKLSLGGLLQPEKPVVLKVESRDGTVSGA

CYP2C8 [6] = target: T1, CYP2C8 (Homo sapiens, UniProt P10632); format: in vivo; details: repeat dosing of vercirnon 500 mg BID, pioglitazone probe, healthy subjects
T1 sequence (P10632 1-490): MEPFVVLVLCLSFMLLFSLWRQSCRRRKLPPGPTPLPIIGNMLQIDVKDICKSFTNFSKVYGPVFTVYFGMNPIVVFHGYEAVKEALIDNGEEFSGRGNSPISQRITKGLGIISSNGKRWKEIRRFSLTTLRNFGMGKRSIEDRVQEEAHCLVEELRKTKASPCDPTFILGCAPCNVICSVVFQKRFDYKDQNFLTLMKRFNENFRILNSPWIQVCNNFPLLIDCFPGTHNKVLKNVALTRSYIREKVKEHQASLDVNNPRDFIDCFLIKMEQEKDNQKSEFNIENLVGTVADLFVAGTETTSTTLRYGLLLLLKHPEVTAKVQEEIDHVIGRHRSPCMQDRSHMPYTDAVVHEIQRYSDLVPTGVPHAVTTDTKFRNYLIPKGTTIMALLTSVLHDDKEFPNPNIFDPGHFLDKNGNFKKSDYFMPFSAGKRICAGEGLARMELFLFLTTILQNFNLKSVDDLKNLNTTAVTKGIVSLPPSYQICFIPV

CYP2C19 = CYP2C19 (Homo sapiens, UniProt P33261); format: in vivo; details: repeat dosing of vercirnon 500 mg BID, omeprazole probe, healthy subjects
Sequence of CYP2C19 (P33261 whole entry): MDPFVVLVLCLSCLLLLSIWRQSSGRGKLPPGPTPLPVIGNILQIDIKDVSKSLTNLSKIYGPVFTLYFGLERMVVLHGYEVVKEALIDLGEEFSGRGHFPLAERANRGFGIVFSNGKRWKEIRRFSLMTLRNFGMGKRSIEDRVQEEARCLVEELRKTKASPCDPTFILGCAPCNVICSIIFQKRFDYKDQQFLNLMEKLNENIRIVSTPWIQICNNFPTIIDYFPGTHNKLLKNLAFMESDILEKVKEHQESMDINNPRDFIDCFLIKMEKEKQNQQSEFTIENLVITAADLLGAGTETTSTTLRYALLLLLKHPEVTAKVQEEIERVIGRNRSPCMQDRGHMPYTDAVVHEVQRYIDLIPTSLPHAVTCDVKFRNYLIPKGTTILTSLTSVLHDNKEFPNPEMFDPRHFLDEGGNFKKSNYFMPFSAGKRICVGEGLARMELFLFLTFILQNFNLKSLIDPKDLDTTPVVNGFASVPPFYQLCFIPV

BCRP and OATP1B1 = format: in vivo, human; details: repeat dosing of vercirnon 500 mg BID, rosuvastatin probe, healthy subjects
Outline: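 Open-label, single-sequence study in 24 healthy adults aged 18–55. Rosuvastatin 10 mg oral tablet was given alone on day 4 and again on day 14 with vercirnon 500 mg BID after meals (days 5–14). Dosing was 30 min after breakfast with 240 mL water. Serial plasma samples were taken over 48 h. Non-compartmental AUC0–∞ was loge-transformed and analysed in a mixed-effects model (treatment fixed, subject random), giving a geometric LS mean ratio with 90% CI.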

[7] = format: in vivo, human; details: day 10 compared with day 5, vercirnon 500 mg BID
Outline: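 Vercirnon 500 mg BID, taken after meals, starting study day 5. Six volunteers had serial plasma sampling over 24 h on days 5 and 10 for vercirnon and two metabolites. Non-compartmental AUC0–τ, Cmax and tmax were determined. Accumulation ratio for AUC0–τ and Cmax compared day 10 with day 5. Metabolite:parent AUC0–τ ratios were molar. Steady state was tested on day 6–11 troughs from all 24 subjects by the 90% CI of the regression slope.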

[8] = oral administration 250 to 1,000 mg; cited from earlier work
[9] = ref ChemoCentryx, data on file; cited from earlier work
[10] = test system: human p-glycoprotein transporter protein; details: ref ChemoCentryx, data on file; cited from earlier work
[11] = ref ChemoCentryx, data on file; cited from earlier work; remark: listed apart in the source
[12] = multiple oxidative and reductive pathways, including CYP3A4, CYP2C19 and CYP2B6; ref ChemoCentryx, data on file; cited from earlier work
[13] = read-out: maximum observed concentration [Cmax] range; likely therapeutic plasma concentrations; ref ChemoCentryx, data on file; cited from earlier work
[14] = test system: breast cancer resistant protein (BCRP); details: ref ChemoCentryx and GlaxoSmithKline, data on file; cited from earlier work
OAT1B1 = details: ref ChemoCentryx and GlaxoSmithKline, data on file; cited from earlier work
OAT1 = details: ref ChemoCentryx and GlaxoSmithKline, data on file; cited from earlier work
OAT3 = details: ref ChemoCentryx and GlaxoSmithKline, data on file; cited from earlier work
OATP1B1 = details: co-administration of cyclosporin, inhibitor of OATP1B1; cited from earlier work
[15] = high first-pass effect; cited from earlier work

Cc1ncc2n1-c1ccc(Cl)cc1C(c1ccccc1F)=NC2 [Midazolam, reference compound]
Somnolence, number of subjects reporting ([1]; of 24 subjects, on 19 occasions, midazolam alone or midazolam + vercirnon): 13 subjects

Cc1ccc(C)c(OCCCC(C)(C)C(=O)O)c1 [gemfibrozil]
pKi (CYP2C8 [2]): 4.12 to 4.16

CCc1ccc(CCOc2ccc(CC3SC(=O)NC3=O)cc2)nc1 (stereo not drawn) [Pioglitazone]
Increase of pioglitazone AUC (CYP2C8 [3]; co-administration with gemfibrozil): 3.4 fold
Decrease of exposure (AUC) of pioglitazone (CYP2C8 [3]; co-administration with rifampin, inducer of CYP2C8): 54%
Increase of pioglitazone (CYP3A4 [4]): 34%

CC(C)(C)c1ccc(S(=O)(=O)Nc2ccc(Cl)cc2C(=O)c2cc[n+]([O-])cc2)cc1 [Vercirnon]
Effect on CYP3A4 enzyme activity (CYP3A4 [5]): no clinically significant effect
Effect on CYP2C8 enzyme activity (CYP2C8 [6]): no clinically significant effect
Effect on CYP2C19 enzyme activity (CYP2C19): no clinically significant effect
Effect on BCRP or OATP1B1 transporter activity (BCRP and OATP1B1): no clinically significant effect
Average accumulation in terms of AUC0–τ [7]: 14%
Average accumulation in terms of Cmax [7]: 3%
Tolerability ([1]; 24 healthy subjects, all treatments over 14 days, vercirnon 500 mg BID): well tolerated
time to maximum concentration (tmax) [8]: 3 to 4 h
protein bound [9]: > 90%
Substrate for human p-glycoprotein transporter protein or other transport proteins [10]: unlikely to be a substrate
Permeability [11]: passively permeable
Metabolism [12]: extensively metabolised
Cmax [13]: 3 to 5 µM
Inhibition of BCRP in vitro [14]: can inhibit
Inhibition of OAT1B1 in vitro (OAT1B1): has the potential to inhibit; also recorded: can inhibit
Inhibition of OAT1 in vitro (OAT1): can inhibit
Inhibition of OAT3 in vitro (OAT3): can inhibit

CC(C)c1nc(N(C)S(C)(=O)=O)nc(-c2ccc(F)cc2)c1/C=C/[C@@H](O)C[C@@H](O)CC(=O)O [Rosuvastatin]
Increase of rosuvastatin AUC (OATP1B1): 7 fold
bioavailability [15]: ~20%
